The data set deals with MS2 coat protein. The data set can be described thus: apparent Kd, MS2 coat protein; higher = weaker binding; RNA-MaP array; FMN 200 µM where present. The essentials:
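SNAP-549-labelled MS2 coat protein, doubled from 0.7 or 1.5 nM to 3 µM, was titrated over designs transcribed by stalled E. coli RNA polymerase on Illumina sequencing-chip clusters. Titrations were run without and then with constant ligand in 100 mM Tris-HCl pH 7.5, 80 mM KCl, 4 mM MgCl2, BSA, DTT, yeast tRNA and Tween-20. The apparent Kd is the median of filtered per-cluster fits to green signal normalised to red-channel RNA signal and control-cluster median Fmax.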

Setting [1] is: designed as: OFF switch for flavin mononucleotide, no ligand.
Setting [2] is: ligand present: flavin mononucleotide, designed as: OFF switch for flavin mononucleotide.
The mark [3] stands for this setting: designed as: ON switch for flavin mononucleotide, no ligand.
The mark [4] stands for this setting: ligand present: flavin mononucleotide, designed as: ON switch for flavin mononucleotide.

The apparent Kd is a dissociation constant that holds for the conditions of the assay. Turning to “GUGGAGUAAGGAUAUACAUGAGGAUCACCCAUGUGAGGGUAUGUGAUGGGAGUAGGUUGUAGAAGGUACGAGGA”, the “apparent Kd” value is, setting by setting: under setting [1], 287 nM; under setting [2], 131 nM.
With “UGUAUUAAUGGAGGAUAUCGAUAUCAAACAUGAGGAUCACCCAUGUUGAGGAUCACCCAUGUCCAUGAGAAGGCCGGCGUACUU”, the “apparent Kd” value reads like this: under setting [3], 34.4 nM; under setting [4], 32.8 nM.
For “AGUGCCUCGAGAGGAUAUUACAUGAGGAUCACCCAUGUAACAGAGGUGGAAACACCUCUGAAAUGUAAGAAGGCUCGAGGCACA”, the “apparent Kd” value reads like this: under setting [1], 19.2 nM; under setting [2], 31.2 nM.
For “AUCAGCUCGUCAGGAUAUACGUCACUGCGUCAGCUGUGUGGUAAGAUCACAUGAGGAUCACCCAUGUAGAAGGGACGAGCUGAU”, in that order: 15.3 nM and 295 nM.
For “AAUUGACACGUAGGAUAUCGCUCUAAUUUAACACGAGAAGGACGUACAUGAGGAUCACCCAUGUUAAAUGGUGUAGAUUAGUUG”, in that order: 30.9 nM and 88 nM.
On to “GUGUGCUGAGGAUAUACAGAGGAAGAUAAUACAAUAUAAGUACAUGAGGAUCACCCAUGUAGAAGGCAGAGUGU”, for which the “apparent Kd” value is, setting by setting: under setting [1], 28.2 nM; under setting [2], 26.4 nM.
Consider “GUGUACAUUCGAGGAUAUCGGAGAGAGAUCAUUCGAGAAGGCGAUUCAUGAUGUAUUAUCCUGGACAUGAGGAUCACCCAUGUG”, for which the “apparent Kd” value runs as follows: under setting [3], 109 nM; under setting [4], 74.6 nM.
Turning to “GCAUGGUAUGAGAAGGCAUAUUUAAUCUAACAACAUGUUUACAUGAGGAUCACCCAUGUUACCAAUGAGGAUAUCAUACCGUGC”, the “apparent Kd” value came to 7.31 nM under setting [1] and 7.28 nM under setting [2].
Regarding “GUAGCAUUGAGAGGAUAUCCAUACCGGAAACGGACAUGAGGAUCACCCAUGUCGCGAAAGCGGUGGGAGAAGGCUCUAUGCUAC”, the “apparent Kd” value under setting [3] came to 4.52 nM and the “apparent Kd” value under setting [4] was determined as 4.46 nM.
As for “CAGCGAUAGCUAAAGUAUCUAUCAGAGGAUAUUUAUGAAACAUGAGGAUCACCCAUGUGACACUGGGAGAAGGCUGAUAGAUAG”, the “apparent Kd” value reads like this: under setting [3], 10.1 nM; under setting [4], 5.25 nM.
As for “AGCUACGUUUCGUAGCAGUGUCAUCGAGAAGGCCUUAUUACAUGAGGAUCACCCAUGUAUGCAUGGGAGGAUAUCGAUGAUACA”, the “apparent Kd” value runs as follows: under setting [3], 13.9 nM; under setting [4], 5.25 nM.
For “ACAAAGAGCCAAGGAUAUACGUCGUCGAGCCCUCCCGUAGUGGCCAGCACAUGAGGAUCACCCAUGUAGAAGGUGGCUGUAGUC”, the “apparent Kd” value is 20.1 nM under setting [1] and 38.5 nM under setting [2].
Turning to “CUGAAGAUAUCAGGAUAUCUAUUUCCUACAUGAGGAUCACCCAUGUAGGUGAUCAGCCAAGUAAAGGAGAAGGGAUAUCUUUAG”, the “apparent Kd” value worked out at 32.3 nM under setting [3] and 9.78 nM under setting [4].
In the case of “AAAAGGUCAGGAUAUACAAAAAAAAAAAAAAAAAAAAAAAAGUAGAAGGGACAUGAGGAUCACCCAUGUGAAAA”, the “apparent Kd” value was determined as 86.1 nM under setting [1] and 74 nM under setting [2].
On to “CCUAGAUAGGGAGGAUAUCACAACCAUCCCGGCGAUCCAACUACAUGAGGAUCACCCAUGUGGUGUGAGAAGGCCCAGUAAUAG”, for which the “apparent Kd” value came to 143 nM under setting [1] and 78.6 nM under setting [2].
For “CGCUGUAACGCAGGAUAUGCAUUGGAUUACAAUGCAGAAGGGCGAUUACAUGAGGAUCACCCAUGUGUAAACAGUGAAGAAGAG”, the “apparent Kd” value amounted to 220 nM under setting [3] and 41.2 nM under setting [4].
As to “UUACUCAUGUAAGGAUAUGCAGCCGUUUCGGCUGCAGAAGGUACUAUACUACAUGAGGAUCACCCAUGUCUAUAAAAUAAAGAC”, the “apparent Kd” value is, setting by setting: under setting [3], 123 nM; under setting [4], 44.4 nM.
For “UUACUUCAUGAGAAGGACAUGAGGAUCACCCAUGUAGGAUAUCGUGGGAGACUGGUAUUGAAUCUUCGGAUUCAAUACCAGUCU”, in that order: 56.9 nM and 9.15 nM.
Turning to “CAUCAAAGAAUACCAGGGCAUUAAUGAGAAGGCCAACCACAUGAGGAUCACCCAUGUACGGGAGUGGAGGAUAUCAGUGGGCCG”, the “apparent Kd” value under setting [3] came to 52.5 nM and the “apparent Kd” value under setting [4] is 6.43 nM.
Turning to “AACUGACAUGAGGAUCACCCAUGUCAGGAUAUGACUUCAAAAUAAAAAUAAAAUGAUGUCAGAAGGGACAUGAA”, the “apparent Kd” value reads like this: under setting [1], 13.3 nM; under setting [2], 12 nM.
Turning to “ACCAGGGAUUCAGGAUAUAUUAGCCGAGGCCGCGUAGAAGGGAAAUCCUGACAUGAGGAUCACCCAUGUCGACCCGCCUUCCAC”, the “apparent Kd” value under setting [3] stood at 22.8 nM and the “apparent Kd” value under setting [4] was 24.2 nM.
Take “GCGUUAGUAUCACAUGUAUUACAUGAGGAUCACCCAUGUUACUAGGAUAUGUAUUAGUAUUAUCAACAGAAGGAGUAAUAACGC”: the “apparent Kd” value came out at 12.5 nM under setting [1] and 17.6 nM under setting [2].
As to “AACAGUACAGGAUAUACAUGAGGAUCACCCAUGUGAGAAUUAAGUGGCGUACCACUAUGUAGAAGGGUACUGGA”, the “apparent Kd” value under setting [1] amounted to 103 nM and the “apparent Kd” value under setting [2] turned out to be 225 nM.
In the same order, the values of “UCAGUAGAGUCAGGAUAUACCGAAAAGAAUCCUCACAUGAGGAUCACCCAUGUAGAAGGGACUCUACUGUAAGUCGGAAACGAC” are 91.8 nM and 868 nM.
For “GGAAAGCAAGGAUAUGCAAACAAACAAACAAACAAAAGGGAACAUGAGGAUCACCCAUGUAGAAGGUGCAAACA”, the “apparent Kd” value runs as follows: under setting [1], 40.8 nM; under setting [2], 32.5 nM.
For “CGUGUGUCAGGAUAUUAGUAGUGUGUGGAUACAUAUAUUGCUGAGAAGGGACAUGAGGAUCACCCAUGUAUACG”, the “apparent Kd” value is, setting by setting: under setting [1], 46.9 nM; under setting [2], 169 nM.
In the case of “UCUUAUUGCAAGGAUAUGCAAAUUAUUUUUUAAGCAGAAGGUGCAACAUGAGGAUCACCCAUGUUUCCGGGCAA”, the “apparent Kd” value runs as follows: under setting [1], 15.3 nM; under setting [2], 42.9 nM.
Turning to “UUUUAACAUGAGGAUCACCCAUGUCGUUCAAAUCAAGGAUAUCAAGCGUGUGCACACGCCUGAGAAGGUGAAGCUC”, the “apparent Kd” value is 55.8 nM under setting [3] and 98.9 nM under setting [4].
As for “UUAACAUGAGGAUCACCCAUGUAAAGAACGGUUAAUUAAAGUGAGGAUAUACAAAAUUUUAUAUUGUAGAAGGCACUGGGUACA”, the “apparent Kd” value under setting [4] turned out to be 22.9 nM.
Take “CGAUAUAUGAAGGACGGAAACGUACAUGAGGAUCACCCAUGUAGAAGGCGAUCCGCAACGCGGAUCGAGGAUAUAUAGUAUACA”: the “apparent Kd” value is, setting by setting: under setting [1], 24.2 nM; under setting [2], 17.6 nM.
For “GCGCUUAUACAGAAGGCCAUAUACAUGAGGAUCACCCAUGUUACAUGGUGGAGGAUAUGUUAUUAAGUACAGGUAGAUGAGCGC”, the “apparent Kd” value reads like this: under setting [3], 5.98 nM; under setting [4], 5.38 nM.
Turning to “GUUCUUCCUGUAAGGAUAUCCAUGUAUCAGUUUAUGGAGAAGGUACAUGAGGAUCACCCAUGUCACCCGCGUUA”, the “apparent Kd” value by setting is: under setting [1], 20.1 nM; under setting [2], 46.1 nM.
As to “AGUCAUACAGGAUAUACAUGAGGAUCACCCAUGUUUAUCCUACAUGGGUGAUCCUCAUGUAGAAGGGUAUGACA”, the “apparent Kd” value reads like this: under setting [1], 11.2 nM; under setting [2], 9.45 nM.
Take “CUCGGCGAGGGAGGAUAUCCCUAUGAGGCGGUGCAGCUCGGGAACAUGAGGAUCACCCAUGUAGCGGAGAAGGCCCAUACGCCU”: the “apparent Kd” value runs as follows: under setting [1], 9.59 nM; under setting [2], 34.5 nM.
Regarding “CGAUAUUAUAGAGGAUAUGUUUAACAUGAGGAUCACCCAUGUGAGGUGGAAUUAAUGUAUAACUUACAGAAGGCUAUACAAUCG”, the “apparent Kd” value worked out at 417 nM under setting [1] and 500 nM under setting [2].
As for “AAAAGUCGAGGAUAUGCAAAAUGAUUGCGAAAGCAAUCAAAACAUGAGGAUCACCCAUGUAGAAGGCGACAAAA”, the “apparent Kd” value by setting is: under setting [1], 21.3 nM; under setting [2], 13.9 nM.
On to “UGUUGUAUUACAGGAUAUCUAUUAGUAUUAUUUAGAGAAGGGUAUUCACAUGAGGAUCACCCAUGUAUAUACGAGGAAGUUGUG”, for which the “apparent Kd” value reads like this: under setting [3], 46.9 nM; under setting [4], 48.4 nM.
Turning to “AAAACAGCGCGUCCCGCGCCAACUACAGAAGGCCAACAUGAGGAUCACCCAUGUACAAACUAGAUGGAGGAUAUGUAGGUUCUA”, the “apparent Kd” value reads like this: under setting [3], 6.35 nM; under setting [4], 4.5 nM.
As to “GUACCUUAUGAGAAGGCGAUCAUUAAACAUGAUCGAGGAUAUCAUGUAAACAUGAGGAUCACCCAUGUAUGGGUAUUAUGGUAC”, the “apparent Kd” value by setting is: under setting [3], 66.7 nM; under setting [4], 19.3 nM.
For the sequence “CCUCAUUGGCAGGAUAUCAGCACUAACGUGGUAUGAGAAGGGUCGACAUGAGGAUCACCCAUGUCAAUUGUCUG”, the “apparent Kd” value reads like this: under setting [1], 31.2 nM; under setting [2], 122 nM.
Consider “AUACUCAUGUAAGGAUAUGCAGCCGUUUCGGCUGCAGAAGGUACUAUAAUACAUGAGGAUCACCCAUGUCUAUAAAAUAAAGAC”, for which the “apparent Kd” value runs as follows: under setting [3], 60.6 nM; under setting [4], 41.5 nM.
As for “AAUGUUGUUGUGAGGAUAUCGUAGUUAUUUUGAAACGAGAAGGCACAUGAGGAUCACCCAUGUUUGUUGAUGGU”, the “apparent Kd” value is, setting by setting: under setting [1], 22.9 nM; under setting [2], 47.9 nM.
In the same order, the values of “AACUUACAUGAGGAUCACCCAUGUCAGGAUAUCGAAAUUGGCUCGCAAUUGCGAGCGACGAGAAGGGACGUUUU” are 17.3 nM and 24.8 nM.
Regarding “UUGUUGUAUGUAGGAUAUGCAUAUUAUUAUUAUGCAGAAGGACAUGAGGAUCACCCAUGUAUGUUAUUAUUAUGUGUUAUGUGU”, the “apparent Kd” value under setting [1] was determined as 44 nM and the “apparent Kd” value under setting [2] worked out at 71.5 nM.
As to “GGGUACAUCGGAGGAUAUCAUGUAAAUACAUGAGGAUCACCCAUGUCGAUGGAGACAUCGGAGAUUGAGAAGGCCGACGUACCG”, the “apparent Kd” value is, setting by setting: under setting [3], 187 nM; under setting [4], 9.15 nM.
As for “UGGUACUAGGGAGGAUAUGGGAAGAUACAUGAGGAUCACCCAUGUUUACGAAUGCCGAGAGGCAACUAGAAGGCCCUAGUACCU”, the “apparent Kd” value under setting [3] turned out to be 315 nM and the “apparent Kd” value under setting [4] was 19.5 nM.
For the sequence “AUCUCAGGACGAGGAUAUCAAUACAUGAGGAUCACCCAUGUAUGACUACUGUGAUCCUUUAAGGCUGAGAAGGCGUCCCAAAUG”, the “apparent Kd” value reads like this: under setting [1], 20.2 nM; under setting [2], 60.8 nM.
With “AAAGUGCCGACGAAGGAUAUAGCGGGUGAGACAUGAGGAUCACCCAUGUAUGCAGAACUCAUCCUCUAGAAGGUUGAGACGGCUA”, the “apparent Kd” value is 113 nM under setting [3] and 177 nM under setting [4].

The values are drawn from the EternaBench riboswitch data.
